# Shown are actives, neighbours in structure and some others; about 1.8% of the full set was active somewhere.
# GRK2 aptamer HTS: human GRK2 inhibition via aptamer displacement | bead flow cytometry, FAM-aptamer displacement from GRK2 | inhibition of aptamer binding, % at 10 µM | 0.59% of 330,000 active;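 active = inhibition of aptamer binding above 40%, roughly 3 SD of noise, on plates passing a quality check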;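 also: median bead fluorescence of bound FAM aptamer so fluorescent compounds give negative values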
# ARNT TACC3 PPI: ARNT/TACC3 interaction disruption. Q9Y6A5. AlphaScreen His-ARNT PAS-B/GST-TACC3 binding, luminescence; TACC3 fragment carries E629A point mutation. inhibition, % at 9.99 µM. 0.66% of 390,000 active. AID 623870;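 active = mean inhibition of replicates at least 50% and at least half of replicates each reaching 50%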;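 also: 0% = complete ARNT plus TACC3 wells and 100% = ARNT alone without TACC3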
# CAL PDZ FP-1: inhibitors of human CAL PDZ peptide binding. inhibition, % at 24.9 µM. 0.92% of 300,000 active. AID 602252. Q9HD26. purified CAL PDZ, TMR-peptide fluorescence polarization, 1 h;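 active = mean inhibition of at least 30% with at least half of replicates also reaching 30%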;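 also: 0% = DMSO neutral control and 100% = excess unlabeled competitor peptide PRC23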
# CAL PDZ FP-2: human CAL PDZ-peptide interaction inhibition; Q9HD26; purified CAL PDZ, TMR-peptide fluorescence polarization, 1 h; inhibition, % at 20 µM; 0.02% of 330,000 active;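 active = highest replicate inhibition of at least 40%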;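 also: plate controls were DMSO neutral control wells for no effect and unlabeled competitor peptide control wells for full effect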
#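 Read-out basis: mP drop reported as inhibition | Assay system: Tagged CAL PDZ protein CerCALP, purified | Benchmarks: Unlabelled peptide for full inhibition, DMSO wells as neutral | Schedule: 1 h incubation at room temperature before polarization reading | Buffer or medium: Sodium phosphate/NaCl buffer pH 7.4 with TCEP, IgG, Thesit | Doses: Single point, 20 µM | Measured by: Fluorescence polarization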
# Tn6 DDE FP: inhibitors of Tn6 peptide binding to human fibrin DD(E). P02675. Fibrin DD(E) TRITC-Tn6 fluorescence polarization displacement. inhibition, % at 8.3 µM. 0.21% of 370,000 active. AID 720509;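 active = inhibition above a per-campaign cutoff: mean of compounds within control limits plus 3 SD, cut at about 15% in these data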;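 also: 0% = median of all compound wells on the plate and 100% = blocking peptide control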
# DDE Tn7 FP inh: DD(E)-Tn7 binding inhibition, primary FP screen; 0.13% of 370,000 active; inhibition, % at 8.3 µM; P02675; AID 720508; FP displacement of FITC-Tn7 peptide from fibrin DD(E); 0% = median of compound wells per plate;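 active = inhibition above the mean of compounds falling within the control limits plus 3 SD of them, cut at about 14% in these data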;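 also: 0% = plate median of compound wells and 100% = 10 µM Aha-Tn7 peptide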
#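 Test system: human clot-derived fibrin DD(E) complex / Quantity: 2 µM final DD(E) protein / Incubation: 10 min plus 3 h, room temperature / Measured by: fluorescence polarization / Benchmarks: high control of 10 µM Aha-Tn7 peptide / Replicates: singlicate testing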
# ARNT Alpha ctr-1: interferes with AlphaScreen signal, flagging false ARNT-TACC3 hits; AID 651705; 50% of 1,200 active; His-ARNT PASB-GST AlphaScreen artifact counter-screen, luminescence; shares compounds with ARNT TACC3 PPI; AC50, µM (top dose mostly 68 µM), inactives show top-dose activity change, negative = signal decrease;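 active = every separate test run was called active for a drop in luminescence, with AC50 within twice the top valid dose, actives reach about 71 µM in these data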
# ARNT Alpha ctr-2: counter-screen for ARNT-TACC3 inhibitors: AlphaScreen artifacts | AC50, µM | shares compounds with ARNT TACC3 PPI | Dual-tagged His-ARNT PASB-GST AlphaScreen artifact counter-screen | 70% of 45 active;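 active = luminescence drop, with half-maximal potency fitted within twice the sample's top valid dose, cut at about 70 µM in these data; inactive = the rest, including signal moving the wrong way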
# * marks the source's active call; other numbers are inactive results; · = not tested or not shown; + = active, no number; [ ] = dose if it differs, or a comment.
SMILES,GRK2 aptamer HTS,ARNT TACC3 PPI,CAL PDZ FP-1,CAL PDZ FP-2,Tn6 DDE FP,DDE Tn7 FP inh,ARNT Alpha ctr-1,others
COC(=O)C1(NC(=O)CNC(=O)OCc2ccccc2)CCCC1,·,+,-2,0,5,0,-1%,
O=C(Nc1ccc(S(=O)(=O)Nc2ncccn2)cc1)c1ccccc1NS(=O)(=O)c1ccc(F)cc1,7,-5,0,-2,0,12,·,
Cc1cccc(CNC(=O)c2cc(-c3ccccc3)on2)c1,·,·,·,·,·,·,47µM*,
O=C(NCCCN1CCOCC1)[C@H]1N[C@H]2c3ccc(C4=CCCCC4)c(=O)n3C[C@H]2[C@@H]1CO,·,-2,·,·,·,·,·,
Oc1ccc(CNc2cccnc2)c2cccnc12,·,·,·,·,-2,2,·,
CC(Oc1ccc(F)cc1)C(=O)Nc1nc(-c2ccccn2)cs1 (stereo not drawn),0,63*,6,-2,-6,-1,66µM*,
CO[C@H]1CN(C)C(=O)c2cc(NC(=O)Nc3c(C)noc3C)ccc2OC[C@@H](C)N(C)C[C@H]1C,·,-1,·,·,·,·,·,
Oc1c(C(Nc2ccccn2)c2cccnc2)cc(Cl)c2cccnc12 (stereo not drawn),3,57*,0,-3,-8,1,15µM*,
Cc1ccccc1Nc1nc(N)nc(CN(C)Cc2ccccc2Cl)n1,0,57*,-1,-3,0,2,-30%,
O=C(OCc1cn(Cc2c(F)cccc2F)nn1)N1CCOCC1,·,·,·,·,-2,0,·,
CNc1nc(-c2ccccn2)nnc1-c1ccccc1,3,64*,0,-2,5,-4,3µM*,
O=C1c2cccnc2C(=O)N1Cc1ccc(S(=O)(=O)NCc2ccco2)s1,1,57*,-2,-3,-3,-7,-8%,
Cc1noc(C)c1S(=O)(=O)Nc1ccc2c(c1)C(=O)N([C@@H](C)CO)C[C@@H](C)[C@H](CN(C)C(=O)Cc1ccccc1)OCCCC[C@H](C)O2,·,-7,·,·,·,·,·,
O=C(CN1C(=O)COc2ccccc21)Nc1ccccc1F,2,-2,-7,-1,-3,-10,·,
O=C(O)CSc1c(O)c2ccccc2[nH]c1=O,2,60*,2,-1,-4,4,-10%,
CCN1C(=O)[C@H]2[C@@H](c3ccc(-c4ccc(OC)cc4)c(OC)c3)N3CCCC[C@@]3(C(=O)OC)[C@H]2C1=O,0,-3,-6,0,4,4,·,
C[C@H](CO)N1C[C@H](C)[C@@H](CN(C)C(=O)Nc2ccc3c(c2)OCO3)Oc2ccc(NC(=O)CCN3CCOCC3)cc2CC1=O,·,50*,·,·,·,·,-14%[42 µM],
C[C@@H](CO)N(CCc1cn(Cc2ccccc2)nn1)S(=O)(=O)c1ccccc1Br,·,·,·,·,5,5,·,
COc1c(O)cccc1/C=N/NC(=O)Cn1ccnc1C,0,61*,4,1,2,1,-25%,
CNC(=S)NNC(=O)c1cccc(N(C)C)c1,1,-6,-3,-6,5,-3,·,
Cc1nc(Nc2ccc(C(=O)O)cc2)nc(Nc2ccc(C(=O)O)cc2)c1[N+](=O)[O-],3,64*,·,-2,0,-2,9.4µM*,
O=c1c2c([N+](=O)[O-])cc([N+](=O)[O-])cc2sn1Cc1ccccc1,4,12,-2,-1,-3,-3,·,
CCCCC(=O)Nc1ccc(N2CCN(C(=O)CC)CC2)cc1,6,-10,·,0,4,-7,·,
O=C(N/N=C/c1ccc(Cl)c([N+](=O)[O-])c1)c1ccc2c(c1)OCCO2,·,6,-1,-1,-4,9,·,

# Screens from PubChem BioAssay.
